This is an account of results in ChEMBL document CHEMBL1124533, “Inhibition of human leukocyte elastase by derivatives of N-hydroxysuccinimide. A structure-activity-relationship study” (J Med Chem, 1989).

Calls of active or inactive are those of the source. The calls are words filed in the database; no cut-off is given here.

The first experiment addresses T1, Neutrophil elastase (Homo sapiens) (UniProt P08246).
T1 sequence (whole entry): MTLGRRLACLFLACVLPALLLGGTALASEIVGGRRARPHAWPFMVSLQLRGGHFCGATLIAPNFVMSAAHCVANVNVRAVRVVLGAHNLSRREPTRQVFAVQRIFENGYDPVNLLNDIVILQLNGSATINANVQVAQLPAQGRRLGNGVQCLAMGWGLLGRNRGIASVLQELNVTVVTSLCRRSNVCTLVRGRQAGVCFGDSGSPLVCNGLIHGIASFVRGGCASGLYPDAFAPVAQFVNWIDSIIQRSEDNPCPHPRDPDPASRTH
Description: Catalytic rate constant (Kobs/[I]) against human leukocyte elastase was determined. Summed up:
(§1)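 Human leukocyte elastase (10 μL of 2.23 × 10⁻⁵ M stock in 0.05 M sodium acetate, pH 5.5) preincubated with inhibitor (20 μL of 2.23 × 10⁻² M DMSO stock) in HEPES pH 7.2, 1 mL total, thermostated. Aliquots withdrawn over time into MeOSuc-Ala-Ala-Pro-Val-pNA; A410 read for 2 min after 30 s. kobs from ln(vt/v0) vs t, divided by [I]; mean of two determinations.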
In the case of `O=C1CC(Cc2ccccc2)C(=O)N1OS(=O)(=O)c1cccc(C(F)(F)F)c1` (stereo unspecified), the K obs / 1 was 316 M⁻¹ s⁻¹.

In turn, `CS(=O)(=O)ON1C(=O)CC(Cc2cccc(F)c2)C1=O` (stereo unspecified) had a K obs / 1 of 373 M⁻¹ s⁻¹.

`CC(C)CCC1CC(=O)N(OS(C)(=O)=O)C1=O` (stereo unspecified) had a K obs / 1 of 361 M⁻¹ s⁻¹.

In turn, `CC(C)CC1CC(=O)N(OS(C)(=O)=O)C1=O` (stereo unspecified) showed a K obs / 1 of 49300 M⁻¹ s⁻¹.

Molecule `CC(C)C1CC(=O)N(OS(C)(=O)=O)C1=O` (stereo unspecified) gave a K obs / 1 of 3820 M⁻¹ s⁻¹.

With `CN(C)S(=O)(=O)ON1C(=O)CC(Cc2ccccc2)C1=O` (stereo unspecified), the K obs / 1 was 323 M⁻¹ s⁻¹.

As to `CC(C)S(=O)(=O)ON1C(=O)CC(Cc2ccccc2)C1=O` (stereo unspecified), the K obs / 1 is 1100 M⁻¹ s⁻¹.

In the case of `O=C1CC(Cc2ccccc2)C(=O)N1OS(=O)(=O)c1ccccc1` (stereo unspecified), the K obs / 1 is 1170 M⁻¹ s⁻¹.

Consider `CCCCS(=O)(=O)ON1C(=O)CC(Cc2ccccc2)C1=O` (stereo unspecified), for which the K obs / 1 turned out to be 1680 M⁻¹ s⁻¹.

Molecule `CS(=O)(=O)ON1C(=O)CC(Cc2cccc(C(F)(F)F)c2)C1=O` (stereo unspecified) came in with a K obs / 1 of 217 M⁻¹ s⁻¹.

Regarding `CC(C)C1CC(=O)N(OS(=O)(=O)/C=C/c2ccccc2)C1=O` (stereo unspecified), the K obs / 1 is above 100000 M⁻¹ s⁻¹.

Molecule `O=C1CC(Cc2ccccc2C(F)(F)F)C(=O)N1OS(=O)(=O)/C=C/c1ccccc1` (stereo unspecified) returned a K obs / 1 of 1860 M⁻¹ s⁻¹.

For `CC(C)CC1CC(=O)N(OS(=O)(=O)/C=C/c2ccccc2)C1=O` (stereo unspecified), the K obs / 1 is above 100000 M⁻¹ s⁻¹.

On to `CC(C)CCC1CC(=O)N(OS(=O)(=O)/C=C/c2ccccc2)C1=O` (stereo unspecified), for which the K obs / 1 was 2250 M⁻¹ s⁻¹.

On to `O=C1CC(Cc2ccccc2)C(=O)N1OS(=O)(=O)c1ccc(F)cc1` (stereo unspecified), for which the K obs / 1 worked out at 1110 M⁻¹ s⁻¹.

As for `O=C1CC(Cc2ccccc2)C(=O)N1OS(=O)(=O)c1ccc(Br)cc1` (stereo unspecified), the K obs / 1 worked out at 1650 M⁻¹ s⁻¹.

The molecule `O=C1CC(Cc2ccccc2)C(=O)N1OS(=O)(=O)c1ccc2ccccc2c1` (stereo unspecified) yielded a K obs / 1 of 1580 M⁻¹ s⁻¹.

As to `CCCCCCCCS(=O)(=O)ON1C(=O)CC(Cc2ccccc2)C1=O` (stereo unspecified), the K obs / 1 was determined as 1270 M⁻¹ s⁻¹.

In turn, `CS(=O)(=O)ON1C(=O)CC(Cc2ccc(C(F)(F)F)cc2)C1=O` (stereo unspecified) displayed a K obs / 1 of 84 M⁻¹ s⁻¹.

`O=C1CC(Cc2ccccc2)C(=O)N1OS(=O)(=O)c1cccc2ccccc12` (stereo unspecified) yielded a K obs / 1 of 620 M⁻¹ s⁻¹.

In the case of `Cc1ccc(S(=O)(=O)ON2C(=O)CC(Cc3ccccc3)C2=O)cc1` (stereo unspecified), the K obs / 1 is 1610 M⁻¹ s⁻¹.

Turning to `CS(=O)(=O)ON1C(=O)CC(Cc2ccccc2C(F)(F)F)C1=O` (stereo unspecified), the K obs / 1 was 189 M⁻¹ s⁻¹.

Turning to `CS(=O)(=O)ON1C(=O)CC(Cc2ccccc2)C1=O` (stereo unspecified), the K obs / 1 came to 1050 M⁻¹ s⁻¹.

For `O=C1CC(Cc2ccccc2)C(=O)N1OS(=O)(=O)/C=C/c1ccccc1` (stereo unspecified), the K obs / 1 worked out at 9430 M⁻¹ s⁻¹.

In the case of `O=C1CC(Cc2ccccc2)C(=O)N1OS(=O)(=O)Cc1ccccc1` (stereo unspecified), the K obs / 1 turned out to be 770 M⁻¹ s⁻¹.

For a further experiment, the target named is T1, Neutrophil elastase (Homo sapiens). Description: Catalytic rate constant (Kobs/[I]) against human leukocyte elastase was determined; Inactive. Summed up: as §1
As to `O=C1CCC(=O)N1OS(=O)(=O)/C=C/c1ccccc1`, the “K obs / 1” value is “inactive”.
